A selection: hits, their analogues and other compounds. The true share with any hit is near 1.5%.
NR2E3 ag-1 = NR2E3 agonists in two-hybrid cells, primary screen, cell-based, luminescence, CHO-S, Gal4-NCOR/VP16-NR2E3 | Photoreceptor-specific nuclear receptor (Homo sapiens), Q9Y5X4 | luciferase | inhibition of corepressor binding, % at 3.98 µM | 360,000 compounds, 0.35% hits;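 active = inhibition above the mean of all tested compounds plus 3 SD, cut at about 70% in these data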;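 also: higher means lower luciferase signal from less NR2E3 corepressor binding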
Target sequence (Q9Y5X4 whole entry, looked up, the tested form may be a part): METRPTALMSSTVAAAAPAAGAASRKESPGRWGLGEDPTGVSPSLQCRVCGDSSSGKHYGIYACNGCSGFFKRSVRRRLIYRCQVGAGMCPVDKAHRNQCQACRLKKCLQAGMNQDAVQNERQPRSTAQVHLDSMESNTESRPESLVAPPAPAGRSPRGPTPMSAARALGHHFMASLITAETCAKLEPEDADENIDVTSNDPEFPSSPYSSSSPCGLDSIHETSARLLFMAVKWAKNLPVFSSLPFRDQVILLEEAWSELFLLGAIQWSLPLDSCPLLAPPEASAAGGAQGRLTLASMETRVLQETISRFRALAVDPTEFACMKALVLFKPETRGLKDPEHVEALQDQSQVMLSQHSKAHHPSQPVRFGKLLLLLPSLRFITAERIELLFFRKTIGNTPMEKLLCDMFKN
NR2E3 ag-2 = inhibitors of NR2E3-RetCOR corepressor binding, primary screen, NR2E3 agonist project, biochemical, TR-FRET, GST-NR2E3, biotin-RetCOR | Photoreceptor-specific nuclear receptor (Homo sapiens), Q9Y5X4 | 1536-well | inhibition of corepressor binding, % at 4.78 µM | 320,000 compounds, 0.12% hits;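 active = percent inhibition above the cutoff of mean plus 3 SD of all tested compounds, set per screening campaign, cut at about 20% in these data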
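System: GST-tagged NR2E3 plus biotinylated RetCOR corepressor; Buffer or medium: pH 7.5 Tris-based buffer; Probe or stimulus: RetCOR corepressor, biotinylated, 7 nM; Doses: compound at 4.8 µM, single dose; Schedule: 5 h incubation at 4 °C; Technique: time-resolved FRET; Evaluation: percent inhibition of TR-FRET ratio; Replication: one well per compound, singlicate testing.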
Rev-erbA mod = modulators of Rev-erb alpha DNA binding, primary screen, biochemical, FITC-DNA, fluorescence polarization, uHTS | Rev-erbα–FITC-DNA binding, 90 min | activity, % at 10 µM | 370,000 compounds, 0.79% hits;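 active = activity above about 14%, limit read from the data; passing the limit was not always enough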
PG9 Ab binder = binders of HIV-1 gp120 antibody PG9, primary screen, biochemical, TR-FRET; 360,000 compounds, 0.43% hits; inhibition, % at 6.7 µM; HIV-1 gp120 / PG9 antibody interaction; TR-FRET gp120-PG9 antibody binding; in the data active = inhibition above about 8.5%
NR2E3 ag confirm = NR2E3 agonist confirmation in cells, cell-based, luminescence, CHO-S two-hybrid; AID 624378, 2012; inhibition, % at 3.98 µM; CHO-S mammalian two-hybrid NR2E3-NCOR, luciferase luminescence; 2,300 compounds, 51% hits; shares compounds with NR2E3 ag-1;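 active = average inhibition above a cutoff equal to the mean inhibition of all tested compounds plus one SD, cut at about 70% in these data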
GAL4-VP16 luc = GAL4-VP16 reporter modulators, confirmation, counter-screen for NR2E3 agonist project, cell-based, luminescence, CHO-S, high throughput; shares compounds with NR2E3 ag-1; CHO-S GAL4-VP16 luciferase reporter; inhibition, % at 3.98 µM; 2,300 compounds, 29% hits;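 active = mean inhibition above a cutoff equal to the average over all tested compounds plus one standard deviation, cut at about 70% in these data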;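 also: luciferase from a UAS reporter driven by GAL4-VP16 transactivation; higher means less reporter light so more repression of VP16 activity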
Numbers stand for hits; - = inactive; . = not tested or not shown.

SMILES	NR2E3 ag-1	NR2E3 ag-2	Rev-erbA mod	PG9 Ab binder	NR2E3 ag confirm	GAL4-VP16 luc
Cc1cc(C)cc(NC(=O)O[C@@H]2CC[C@@]34CCCN3C(=O)CCC[C@H]4C2)c1	.	.	-	.	.	.
CC(=O)c1c(O)cc(O)c(C(C)=O)c1O	79.8	-	.	.	84.8	-
CCCCN1CC(=O)N2[C@H](C[C@@]3(n4ccc5ccccc54)c4ccccc4N(S(=O)(=O)c4ccccc4)[C@@H]23)C1=O	.	.	-	.	.	.
CC(=O)c1c(C)[nH]c(C(=O)OCC(=O)Nc2ccc(C)cc2[N+](=O)[O-])c1C	81.5	-	-	-	98.5	89.5
O=C(Cc1ccccc1)NNc1ccc2ccccc2c1	-	-	-	-	-	-
COc1ccc(C)c(NC(=O)[C@@H]2CCCN2S(=O)(=O)c2cccc3cccnc23)c1	.	.	-	.	.	.
CCCCCCCCN1CCS(=O)(=O)N(Cc2ccc(C)cc2)C(C(=O)OC)C1 (stereo not given)	.	.	-	.	.	.
Cc1cc(C)c(C)c(S(=O)(=O)NCc2ccncc2)c1C	-	-	-	-	-	-
COc1ccc(C2C(C(=O)N3CCN(C=O)CC3)CC(=O)N2c2ccc(OC)cc2)cc1 (stereo not given)	.	.	-	.	.	.
CC(=NNc1nc2ccccc2s1)c1ccncn1	-	.	-	-	-	-
COC(=O)c1cc(CSc2nnc(NC3CCCCC3)s2)oc1C	-	-	-	-	-	-
Cc1ccc(NC(=O)C2CCCN(c3nnc(-n4cccc4)s3)C2)c(C)c1 (stereo not given)	.	.	-	.	.	.
Cc1oc(-c2ccc3c(c2)OCCO3)cc1C(=O)O	-	-	-	-	-	-
C[C@]12CCC(=O)C=C1CCC1C2C(=O)C[C@@]2(C)C1CC[C@]2(O)C(=O)CO (stereo not given in full)	.	.	-	.	.	.
CCSc1n[nH]c2nc3c(c(=O)n12)C1(CCCC1)Cc1ccccc1-3	-	-	-	-	.	.
FC(F)(F)c1cccc(Cc2noc(CN3CCC(c4ccncc4)CC3)n2)c1	-	-	-	-	78	-
CC(C)c1ccc(-c2csc(NC(=O)c3cccs3)c2C(=O)O)cc1	-	-	-	-	94.4	-
CC(=O)N1CCc2cc(S(=O)(=O)Nc3ccc(C)cc3)ccc21	-	-	-	-	.	.
CC(C)c1nnc(NC(=O)c2nc(S(=O)(=O)Cc3ccc(F)cc3)ncc2Cl)s1	-	-	-	-	.	.
CCOCCOC(=O)c1[nH]c2c(c1C)C(=O)CC(c1cc(OC)c(OC)c(OC)c1)C2 (stereo not given)	-	-	-	-	-	-
Cc1ccc(CSC(Nc2ccc(F)cc2)=C(C#N)C#N)cc1	99	-	-	-	99	90
O=C(c1cccs1)C1CCN(c2ncnc3sccc23)CC1	.	.	-	.	.	.
Fc1cccc(NC(=S)Nc2cccc3ccccc23)c1	-	-	-	-	.	.
O=c1ccsc2ccccc12	-	.	-	-	.	.
CCCN(CC1CC1)C(=S)NC(=O)c1cc(Br)ccc1Cl	81	.	-	-	-	-
SMILES	NR2E3 ag-1	NR2E3 ag-2	Rev-erbA mod	PG9 Ab binder	NR2E3 ag confirm	GAL4-VP16 luc
FC(F)(F)c1ccc2nc(CNc3nc(N4CCOCC4)nc4c3ncn4-c3ccsc3)[nH]c2c1	.	.	-	.	.	.
O=C(c1cc(COc2cccc(C(F)(F)F)c2)on1)N1CCC(c2ccccc2)CC1	-	-	-	-	.	.
CN(C)c1ccc(C=c2c3ccccc3n3c2cc(-c2ccc(Cl)cc2)[n+]3C)cc1	-	.	-	-	.	.
Cc1ccc(-n2c(SCC(=O)Nc3ccc(S(=O)(=O)Nc4cc(C)nc(C)n4)cc3)nnc2-c2ccc(C(C)(C)C)cc2)cc1	.	.	-	.	.	.
CC(=O)Nc1ccc(Sc2ccc([N+](=O)[O-])o2)cc1	72.2	.	-	-	92.6	-
Cc1ccc2c(c1)C(CS(=O)(=O)NC1CCCC1)NC2 (stereo not given)	.	.	-	.	.	.
COc1cc(CCc2ccccc2)c(C(=O)O)c(O)c1C/C=C(/C)CCC=C(C)C	-	.	-	-	98	71
C=CCCC(=O)N[C@H]1CC[C@@]23CCCN2C(=O)CCC[C@H]3[C@H]1CCC	.	.	-	.	.	.
CC(=O)S[C@@H]1CC2=CC(=O)CC[C@]2(C)[C@H]2CC[C@@]3(C)[C@@H](CC[C@@]34CCC(=O)O4)C12 (stereo not given in full)	.	.	-	.	.	.

Screens from PubChem BioAssay.
